Data reported in ChEMBL document CHEMBL3763121, “Synthesis, biological evaluation and structural analysis of novel peripherally active morphiceptin analogs” (Bioorg Med Chem, 2016).
Calls of active or inactive are those of the source. The rule behind the calls is not given here. Where a SMILES comes first, the peptide text is derived from it.

Experiments:
[1] = target: Mu-type opioid receptor (Rattus norvegicus, UniProt P33535); test: Displacement of [3H]DAMGO from MOR in Wistar rat brain homogenate by scintillation counting analysis; assay type: tissue-based
How it was run: (§1)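 Competitive radioligand displacement in brain homogenates from adult male Wistar rats: [3H]DAMGO for MOR, [3H][Ile5,6]deltorphin-2 for DOR. IC50 read from logarithmic dose–displacement curves and converted to Ki. Three independent experiments, each in duplicate.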

[2] = target: T1, Kappa-type opioid receptor (Homo sapiens, UniProt P41145); test: Agonist activity at human recombinant KOR expressed in CHO cells at 1 uM by calcium mobilization assay; assay type: functional, cell-based
[3] = target: Delta-type opioid receptor (Rattus norvegicus, UniProt P33533); test: Displacement of [3H][Ile5,6]deltorphin-2 from DOR in Wistar rat brain homogenate by scintillation counting analysis; assay type: tissue-based; how it was run: as §1
[4] = target: T2, Mu-type opioid receptor (Homo sapiens, UniProt P35372); test: Agonist activity at human recombinant MOR expressed in CHO cells by calcium mobilization assay; assay type: functional, cell-based
[5] = target: Kappa-type opioid receptor (Cavia porcellus, UniProt P41144); test: Displacement of [3H]nor-BNI from KOR in Dunkin Hartley guinea pig brain homogenate by scintillation counting analysis; assay type: tissue-based
How it was run: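 KOR affinity measured by competitive displacement of [3H]nor-BNI in guinea pig brain membranes. IC50 taken from logarithmic dose–displacement curves and converted to Ki. Three independent experiments run in duplicate.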

[6] = target: Delta-type opioid receptor (Homo sapiens) (UniProt P41143); test: Agonist activity at human recombinant DOR expressed in CHO cells at 1 uM by calcium mobilization assay; assay type: functional, cell-based
[7] = Retention time of compound by RP-HPLC analysis; assay type: physicochemical
How it was run: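 Solvent A was 0.1% TFA in water and B was 80% acetonitrile with 0.1% TFA. Linear gradient of 0–100% B over 50 min at 1 ml/min.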

[8] = target: T1, Kappa-type opioid receptor; test: Intrinsic activity at human recombinant KOR expressed in CHO cells at 1 uM by calcium mobilization assay relative to dynorphin A; assay type: functional, cell-based
[9] = target: T1, Kappa-type opioid receptor; test: Agonist activity at human recombinant KOR expressed in CHO cells by calcium mobilization assay; assay type: functional, cell-based
How it was run: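 CHO cells stably co-expressing human recombinant KOR and the C-terminally modified chimeric G protein Gαqi5. Calcium mobilization read-out. Concentration–response curves fitted with a sigmoidal equation that includes baseline, Emax and Hill coefficient. Potency reported as pEC50, the negative log molar concentration giving 50% of the maximal effect. Efficacy reported as intrinsic activity, the ligand Emax relative to the standard agonist Emax.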

[10] = target: T2, Mu-type opioid receptor; test: Agonist activity at human recombinant MOR expressed in CHO cells at 1 uM by calcium mobilization assay; assay type: functional, cell-based

Mu-type opioid receptor (Rattus norvegicus, UniProt P33535), sequence (P33535 whole entry): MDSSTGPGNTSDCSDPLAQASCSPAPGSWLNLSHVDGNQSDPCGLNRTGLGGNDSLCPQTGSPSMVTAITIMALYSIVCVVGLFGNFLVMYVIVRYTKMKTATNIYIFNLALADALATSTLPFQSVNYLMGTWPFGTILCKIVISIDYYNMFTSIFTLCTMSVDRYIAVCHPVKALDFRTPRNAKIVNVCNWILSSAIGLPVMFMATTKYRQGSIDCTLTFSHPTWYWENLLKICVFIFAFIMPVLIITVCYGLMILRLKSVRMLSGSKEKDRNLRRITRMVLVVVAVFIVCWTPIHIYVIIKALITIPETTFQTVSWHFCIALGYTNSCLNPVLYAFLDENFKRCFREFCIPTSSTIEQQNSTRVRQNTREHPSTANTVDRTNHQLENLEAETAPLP
Delta-type opioid receptor, sequence (P33533 whole entry): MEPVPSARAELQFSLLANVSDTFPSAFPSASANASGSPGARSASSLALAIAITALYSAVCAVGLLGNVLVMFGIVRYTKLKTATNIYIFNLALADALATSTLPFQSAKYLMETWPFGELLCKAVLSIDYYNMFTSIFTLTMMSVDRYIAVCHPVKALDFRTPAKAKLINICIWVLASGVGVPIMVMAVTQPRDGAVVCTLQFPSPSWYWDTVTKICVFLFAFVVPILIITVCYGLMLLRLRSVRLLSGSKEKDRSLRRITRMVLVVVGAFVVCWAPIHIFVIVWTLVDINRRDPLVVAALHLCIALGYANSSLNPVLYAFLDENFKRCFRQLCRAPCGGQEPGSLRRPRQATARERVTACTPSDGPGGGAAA
Kappa-type opioid receptor (Cavia porcellus, UniProt P41144), sequence (P41144 whole entry): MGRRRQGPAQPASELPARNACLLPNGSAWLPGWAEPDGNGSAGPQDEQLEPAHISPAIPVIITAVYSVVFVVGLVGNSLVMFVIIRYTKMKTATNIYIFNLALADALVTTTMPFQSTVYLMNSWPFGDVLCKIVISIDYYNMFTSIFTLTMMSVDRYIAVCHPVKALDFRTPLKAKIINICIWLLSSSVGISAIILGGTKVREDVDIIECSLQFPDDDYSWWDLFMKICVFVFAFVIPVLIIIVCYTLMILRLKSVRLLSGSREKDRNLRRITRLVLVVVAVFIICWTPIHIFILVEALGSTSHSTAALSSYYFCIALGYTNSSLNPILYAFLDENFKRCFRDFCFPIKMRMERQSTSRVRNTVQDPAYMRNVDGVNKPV
T2 sequence (P35372 whole entry): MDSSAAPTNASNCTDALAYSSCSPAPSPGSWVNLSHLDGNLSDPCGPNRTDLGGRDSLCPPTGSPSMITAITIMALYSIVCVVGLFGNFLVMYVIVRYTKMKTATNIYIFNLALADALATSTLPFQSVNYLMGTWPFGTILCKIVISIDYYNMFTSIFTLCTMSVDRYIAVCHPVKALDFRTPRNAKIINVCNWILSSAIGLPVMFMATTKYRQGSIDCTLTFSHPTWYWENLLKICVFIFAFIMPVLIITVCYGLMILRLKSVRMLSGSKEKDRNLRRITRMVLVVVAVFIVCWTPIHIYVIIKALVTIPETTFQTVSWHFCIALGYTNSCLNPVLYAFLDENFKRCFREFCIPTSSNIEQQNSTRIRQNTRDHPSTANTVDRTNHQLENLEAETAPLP
T1 sequence (P41145 whole entry): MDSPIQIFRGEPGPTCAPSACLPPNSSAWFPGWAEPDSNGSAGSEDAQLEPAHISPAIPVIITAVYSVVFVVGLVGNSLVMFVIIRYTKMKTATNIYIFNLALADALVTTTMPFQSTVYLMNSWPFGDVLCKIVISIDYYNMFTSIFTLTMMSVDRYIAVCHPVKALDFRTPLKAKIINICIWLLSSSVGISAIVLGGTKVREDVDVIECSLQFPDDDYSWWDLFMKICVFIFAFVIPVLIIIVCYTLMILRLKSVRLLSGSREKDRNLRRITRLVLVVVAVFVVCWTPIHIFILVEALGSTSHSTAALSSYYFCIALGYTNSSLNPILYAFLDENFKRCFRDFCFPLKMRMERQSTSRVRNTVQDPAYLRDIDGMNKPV
Delta-type opioid receptor (Homo sapiens), sequence (P41143 whole entry): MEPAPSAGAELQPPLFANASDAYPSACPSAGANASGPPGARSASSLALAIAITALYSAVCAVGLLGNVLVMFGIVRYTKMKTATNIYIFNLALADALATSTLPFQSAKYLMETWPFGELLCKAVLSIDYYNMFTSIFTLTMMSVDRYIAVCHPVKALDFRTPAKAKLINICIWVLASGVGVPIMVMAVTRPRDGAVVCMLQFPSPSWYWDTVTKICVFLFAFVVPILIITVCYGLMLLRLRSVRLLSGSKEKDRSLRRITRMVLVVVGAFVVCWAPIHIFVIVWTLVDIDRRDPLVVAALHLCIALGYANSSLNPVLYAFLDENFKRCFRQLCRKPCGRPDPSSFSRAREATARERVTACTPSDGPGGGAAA

Row | SMILES | Ki [1] [nM] | Activity [2] | Ki [3] [nM] | EC50 [4] [nM] | Ki [5] [nM] | Activity [6] | Retention_time [7] [min] | Intrinsic activity [8] | EC50 [9] [nM] | Activity [10]
1 | NC(=O)[C@@H]1CCCN1C(=O)[C@H](Cc1ccccc1)NC(=O)[C@@H]1CCCN1C(=O)[C@@H](N)Cc1ccc(O)cc1 [MORPHICEPTIN] (H-YPFP-NH2) | 36.4 | inactive | > 1000 | 741 | > 1000 | inactive | – | – | – | –
2 | NC(=O)[C@H]1CC(F)(F)CN1C(=O)[C@H](Cc1ccccc1)NC(=O)[C@@H]1CC(F)(F)CN1C(=O)[C@@H](N)Cc1ccc(O)cc1 | 0.37 | – | > 1000 | 4.68 | 386 | inactive | 14.99 | 0.84 | 813 | –
3 | C[C@H](NC(=O)[C@@H](N)Cc1ccc(O)cc1)C(=O)N[C@@H](Cc1ccccc1)C(=O)NCC(=O)N[C@@H](Cc1ccc(O)cc1)C(=O)N1CCC[C@H]1C(=O)N[C@@H](CO)C(N)=O | – | inactive | – | – | – | – | – | – | – | –
4 | CC1(C)SSC(C)(C)[C@@H](NC(=O)[C@@H](N)Cc2ccc(O)cc2)C(=O)NCC(=O)N[C@@H](Cc2ccccc2)C(=O)N[C@H]1C(=O)O | – | inactive | – | – | – | – | – | – | – | –
5 | NC(=O)[C@H]1CC(F)(F)CN1C(=O)[C@H](Cc1ccccc1)NC(=O)[C@@H]1CCCN1C(=O)[C@@H](N)Cc1ccc(O)cc1 | 13.3 | – | > 1000 | 20.4 | > 1000 | inactive | 14.22 | – | – | –
6 | NC(=O)[C@@H]1CCCN1C(=O)[C@H](Cc1ccccc1)NC(=O)[C@H]1CC(F)(F)CN1C(=O)[C@@H](N)Cc1ccc(O)cc1 | > 1000 | inactive | > 1000 | – | > 1000 | inactive | 14.1 | – | – | inactive
7 | NC(=O)[C@@H]1CC(F)(F)CN1C(=O)[C@H](Cc1ccccc1)NC(=O)[C@@H]1CC(F)(F)CN1C(=O)[C@@H](N)Cc1ccc(O)cc1 | 106 | inactive | > 1000 | 398 | > 1000 | inactive | 14.56 | – | – | –
